These results are taken from ChEMBL document CHEMBL4118103, “Synthesis and Bioactivity Investigation of the Individual Components of Cyclic Lipopeptide Antibiotics” (J Med Chem, 2018).

As usually defined, the MIC is the lowest concentration found to suppress growth. A word on the CC50: it is the concentration that lowers cell viability or growth by half.

The test system of data set [1] is Klebsiella pneumoniae. Kind of data set: Antibacterial activity against NDM-1 producing Klebsiella pneumoniae ATCC BAA-2146 after 18 hrs by agar dilution method. In kind it is functional. In outline:
(§1)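 Serial two-fold agar dilution per CLSI; bacteria cultured in Mueller-Hinton broth, inoculum about 10^4 cfu/spot; final concentrations 0.03-128 µg/mL; plates incubated 35 °C for 18 h. MIC = lowest concentration preventing visible growth; representative of at least two independent experiments, a third run when the two disagreed.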
(In general: In agar dilution, organisms are placed on agar that contains the substance at set levels.)

Data set [2] concerns Escherichia coli. Kind of data set: Antibacterial activity against extended-spectrum beta-lactamase producing Escherichia coli isolate 14-11 after 18 hrs by agar dilution method. In kind it is functional. An outline of the steps: as §1
The test system of a further data set is Acinetobacter baumannii. Nature of the data set: Antibacterial activity against Acinetobacter baumannii ATCC 19606 after 18 hrs by agar dilution method. Type of data set: functional. In outline:
as §1

In data set [3] the test system is Escherichia coli. Nature of the data set: Antibacterial activity against Escherichia coli ATCC 25922 after 18 hrs by agar dilution method. Type of data set: functional. An outline of the steps:
as §1

The subject of data set [4] is Klebsiella pneumoniae. Kind of data set: Antibacterial activity against extended-spectrum beta-lactamase producing Klebsiella pneumoniae 700603 after 18 hrs by agar dilution method. In kind it is functional. In outline:
as §1

A short description of data set [5]: Cytotoxicity against African green monkey Vero cells after 72 hrs by MTT assay. Type of data set: cell-based. As to conditions: chlorocebus sabaeus, Vero cells. An outline of the steps: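 Vero cells seeded at 2x10^3 cells/well, incubated 24 h at 37 °C, 5% CO2, then exposed to compound 72 h; MTT added for 2 h, medium removed, formazan dissolved in DMSO, absorbance read at 570 nm. Viability relative to untreated cells (100%); CC50 as mean ± SD of three independent experiments, each in triplicate.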
For orientation: Tetrazolium dyes change colour on reduction, which living cells bring about.

The test system of a further data set is Pseudomonas aeruginosa. Kind of data set: Antibacterial activity against Pseudomonas aeruginosa ATCC 27853 after 18 hrs by agar dilution method. In kind it is functional. An outline of the steps:
as §1

Setting [6] is: ATCC 19606 = CIP 70.34 = JCM 6841, 18 h.
[7] abbreviates: Klebsiella pneumoniae, 700603, 18 h.

Values after ≈ are worked out from the molar mass of the structure shown. Bridge positions count the residues as written; N and C are the ends. Square brackets hold non-standard residues; d marks the D form. Peptide text beside a SMILES is read from it. * marks the point of attachment. Octanoyl(7-Me) = CC(C)CCCCCC(=O)*; Nonanoyl = CCCCCCCCC(=O)*; X1 = CC[C@H](C)CCCCC(=O)*; dDab = NCC[C@@H](N)C(=O)O; Heptanoyl = CCCCCCC(=O)*; Dab = NCC[C@H](N)C(=O)O; Nva = CCC[C@H](N)C(=O)O

`CCC[C@@H]1NC(=O)[C@@H](CC(C)C)NC(=O)[C@H](CCN)NC(=O)[C@@H](NC(=O)[C@H](CCN)NC(=O)[C@@H](NC(=O)[C@H](CCN)NC(=O)CCCC[C@@H](C)CC)[C@@H](C)O)CCNC(=O)[C@H]([C@@H](C)O)NC(=O)[C@H](CCN)NC(=O)[C@H](CCN)NC1=O` (X1-[Dab]T[Dab][Dab][Dab][dL][Nva][Dab][Dab]T; lactam 4-C): the MIC came to 1 µg/mL (≈ 0.865 µM) against Klebsiella pneumoniae [1] (ATCC BAA-2146, 18 h); 1 µg/mL (≈ 0.865 µM) in the data set with Escherichia coli [2] (isolate 14-11, 18 h); 1 µg/mL (≈ 0.865 µM) against Acinetobacter baumannii (setting [6]); 1 µg/mL (≈ 0.865 µM) in the data set with Escherichia coli [3] (ATCC 25922, 18 h); 2 µg/mL (≈ 1.73 µM) in the data set with Klebsiella pneumoniae [4] (setting [7]); 1 µg/mL (≈ 0.865 µM) with Pseudomonas aeruginosa (ATCC 27853, 18 h). Moreover, the CC50 at 72 h in data set [5] came out at 109 µg/mL (≈ 94.3 µM).
As to `CC[C@H](C)CCCCC(=O)N[C@@H](CCN)C(=O)N[C@H](C(=O)N[C@H](CCN)C(=O)N[C@H]1CCNC(=O)[C@H]([C@@H](C)O)NC(=O)[C@H](CCN)NC(=O)[C@H](CCN)NC(=O)[C@H]([C@@H](C)O)NC(=O)[C@@H](CC(C)C)NC(=O)[C@H](CCN)NC1=O)[C@@H](C)O` (X1-[Dab]T[dDab][Dab][Dab][dL]T[Dab][Dab]T; lactam 4-C), the MIC in the data set with Klebsiella pneumoniae [1] (ATCC BAA-2146, 18 h) worked out at 1 µg/mL (≈ 0.864 µM); against Escherichia coli [2] (isolate 14-11, 18 h), 1 µg/mL (≈ 0.864 µM); with Acinetobacter baumannii (setting [6]) it was 1 µg/mL (≈ 0.864 µM); in the data set on Escherichia coli [3] (ATCC 25922, 18 h) it was 0.5 µg/mL (≈ 0.432 µM); against Klebsiella pneumoniae [4] (setting [7]), 1 µg/mL (≈ 0.864 µM); with Pseudomonas aeruginosa (ATCC 27853, 18 h) it was 1 µg/mL (≈ 0.864 µM). In data set [5], this molecule had a CC50 at 72 h of 145 µg/mL (≈ 125 µM).
Take `CC[C@H](C)CCCCC(=O)N[C@@H](CCN)C(=O)N[C@H](C(=O)N[C@H](CO)C(=O)N[C@H]1CCNC(=O)[C@H]([C@@H](C)O)NC(=O)[C@H](CCN)NC(=O)[C@H](CCN)NC(=O)[C@H]([C@@H](C)O)NC(=O)[C@@H](CC(C)C)NC(=O)[C@H](CCN)NC1=O)[C@@H](C)O` (X1-[Dab]T[dS][Dab][Dab][dL]T[Dab][Dab]T; lactam 4-C): the MIC against Klebsiella pneumoniae [1] (ATCC BAA-2146, 18 h) came out at 0.5 µg/mL (≈ 0.437 µM); in the data set on Escherichia coli [2] (isolate 14-11, 18 h), 0.25 µg/mL (≈ 0.218 µM); in the data set with Acinetobacter baumannii (setting [6]), 0.06 µg/mL (≈ 0.0524 µM); against Escherichia coli [3] (ATCC 25922, 18 h), 0.12 µg/mL (≈ 0.105 µM); against Klebsiella pneumoniae [4] (setting [7]) it was 1 µg/mL (≈ 0.874 µM); against Pseudomonas aeruginosa (ATCC 27853, 18 h), 2 µg/mL (≈ 1.75 µM). The same molecule yielded a CC50 at 72 h in data set [5] of 189 µg/mL (≈ 165 µM).
For `CC(C)CCCCCC(=O)N[C@@H](CCN)C(=O)N[C@H](C(=O)N[C@@H](CCN)C(=O)N[C@H]1CCNC(=O)[C@H]([C@@H](C)O)NC(=O)[C@H](CCN)NC(=O)[C@H](CCN)NC(=O)[C@H](CC(C)C)NC(=O)[C@@H](CC(C)C)NC(=O)[C@H](CCN)NC1=O)[C@@H](C)O` ({Octanoyl(7-Me)}-[Dab]T[Dab][Dab][Dab][dL]L[Dab][Dab]T; lactam 4-C), the minimum inhibitory concentration (MIC) against Klebsiella pneumoniae [1] (ATCC BAA-2146, 18 h) came to 1 µg/mL (≈ 0.855 µM); in the data set with Escherichia coli [2] (isolate 14-11, 18 h), 1 µg/mL (≈ 0.855 µM); with Acinetobacter baumannii (setting [6]) it was 1 µg/mL (≈ 0.855 µM); with Escherichia coli [3] (ATCC 25922, 18 h) it was 1 µg/mL (≈ 0.855 µM); in the data set with Klebsiella pneumoniae [4] (setting [7]), 1 µg/mL (≈ 0.855 µM); against Pseudomonas aeruginosa (ATCC 27853, 18 h), 2 µg/mL (≈ 1.71 µM). Half-maximal cytotoxicity in data set [5] (CC50 at 72 h) was put at 87 µg/mL (≈ 74.4 µM).
In the case of `CCCCCCC(=O)N[C@@H](CCN)C(=O)N[C@H](C(=O)N[C@@H](CCN)C(=O)N[C@H]1CCNC(=O)[C@H]([C@@H](C)O)NC(=O)[C@H](CCN)NC(=O)[C@H](CCN)NC(=O)[C@H](CC(C)C)NC(=O)[C@@H](Cc2ccccc2)NC(=O)[C@H](CCN)NC1=O)[C@@H](C)O` [POLYMYXIN B4] (Heptanoyl-[Dab]T[Dab][Dab][Dab][dF]L[Dab][Dab]T; lactam 4-C), the MIC is 0.5 µg/mL (≈ 0.425 µM) with Klebsiella pneumoniae [1] (ATCC BAA-2146, 18 h); 0.5 µg/mL (≈ 0.425 µM) with Escherichia coli [2] (isolate 14-11, 18 h); 0.5 µg/mL (≈ 0.425 µM) against Acinetobacter baumannii (setting [6]); 0.5 µg/mL (≈ 0.425 µM) against Escherichia coli [3] (ATCC 25922, 18 h); 1 µg/mL (≈ 0.851 µM) in the data set on Klebsiella pneumoniae [4] (setting [7]); 1 µg/mL (≈ 0.851 µM) in the data set with Pseudomonas aeruginosa (ATCC 27853, 18 h). In data set [5], this molecule yielded a CC50 at 72 h of 160 µg/mL (≈ 136 µM).
Turning to `CCCCCCCCC(=O)N[C@@H](CCN)C(=O)N[C@H](C(=O)N[C@@H](CCN)C(=O)N[C@H]1CCNC(=O)[C@H]([C@@H](C)O)NC(=O)[C@H](CCN)NC(=O)[C@H](CCN)NC(=O)[C@H](CC(C)C)NC(=O)[C@@H](Cc2ccccc2)NC(=O)[C@H](CCN)NC1=O)[C@@H](C)O` [POLYMYXIN B5] (Nonanoyl-[Dab]T[Dab][Dab][Dab][dF]L[Dab][Dab]T; lactam 4-C), the MIC against Klebsiella pneumoniae [1] (ATCC BAA-2146, 18 h) is 4 µg/mL (≈ 3.32 µM); against Escherichia coli [2] (isolate 14-11, 18 h), 2 µg/mL (≈ 1.66 µM); against Acinetobacter baumannii (setting [6]), 2 µg/mL (≈ 1.66 µM); in the data set on Escherichia coli [3] (ATCC 25922, 18 h), 2 µg/mL (≈ 1.66 µM); against Klebsiella pneumoniae [4] (setting [7]) it was 2 µg/mL (≈ 1.66 µM); with Pseudomonas aeruginosa (ATCC 27853, 18 h), 4 µg/mL (≈ 3.32 µM). Moreover, the CC50 at 72 h in data set [5] was determined as 33 µg/mL (≈ 27.4 µM).
Regarding COLISTIN, the MIC stood at 1 µg/mL in the data set on Klebsiella pneumoniae [1]; 0.5 µg/mL with Escherichia coli [2]; 0.5 µg/mL in the data set with Acinetobacter baumannii (ATCC 19606 = CIP 70.34 = JCM 6841); 1 µg/mL with Escherichia coli [3]; 1 µg/mL against Klebsiella pneumoniae [4]; 2 µg/mL in the data set on Pseudomonas aeruginosa.
